How the values were obtained:
[1] = target: T1, Cholecystokinin receptor type A (Rattus norvegicus, UniProt P30551); test: Inhibition by displacing [3H]CCK-8S against Cholecystokinin type A receptor of rat pancreatic membranes
T1 sequence (P30551 whole entry): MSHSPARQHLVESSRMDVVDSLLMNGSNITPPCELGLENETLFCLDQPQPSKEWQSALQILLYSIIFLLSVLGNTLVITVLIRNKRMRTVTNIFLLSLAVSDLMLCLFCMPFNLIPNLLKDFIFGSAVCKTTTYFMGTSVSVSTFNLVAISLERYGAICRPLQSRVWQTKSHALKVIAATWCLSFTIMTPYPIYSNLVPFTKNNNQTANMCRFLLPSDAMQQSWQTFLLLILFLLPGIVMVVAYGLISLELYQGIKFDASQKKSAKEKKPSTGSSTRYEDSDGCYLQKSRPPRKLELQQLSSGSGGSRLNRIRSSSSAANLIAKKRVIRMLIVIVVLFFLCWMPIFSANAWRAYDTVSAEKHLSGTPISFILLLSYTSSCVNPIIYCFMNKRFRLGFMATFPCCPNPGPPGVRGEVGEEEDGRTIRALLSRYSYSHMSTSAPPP

[2] = target: T2, Cholecystokinin receptor type A (Cavia porcellus) (UniProt Q63931); details: Gall bladder
T2 sequence (whole entry): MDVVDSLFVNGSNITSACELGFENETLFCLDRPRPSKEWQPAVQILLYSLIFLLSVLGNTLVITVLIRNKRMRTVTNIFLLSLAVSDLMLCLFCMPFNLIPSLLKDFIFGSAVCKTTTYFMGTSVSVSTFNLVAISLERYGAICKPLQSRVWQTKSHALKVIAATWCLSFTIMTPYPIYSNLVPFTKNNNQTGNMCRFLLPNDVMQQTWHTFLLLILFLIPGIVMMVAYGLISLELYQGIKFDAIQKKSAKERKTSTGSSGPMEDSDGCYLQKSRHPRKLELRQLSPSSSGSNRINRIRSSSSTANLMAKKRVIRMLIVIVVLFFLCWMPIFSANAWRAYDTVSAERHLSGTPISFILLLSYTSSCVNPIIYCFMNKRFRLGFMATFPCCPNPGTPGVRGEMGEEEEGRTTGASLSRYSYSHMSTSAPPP

[3] = target: T3, Gastrin/cholecystokinin type B receptor (Homo sapiens) (UniProt P32239); details: Cavia porcellus
T3 sequence (whole entry): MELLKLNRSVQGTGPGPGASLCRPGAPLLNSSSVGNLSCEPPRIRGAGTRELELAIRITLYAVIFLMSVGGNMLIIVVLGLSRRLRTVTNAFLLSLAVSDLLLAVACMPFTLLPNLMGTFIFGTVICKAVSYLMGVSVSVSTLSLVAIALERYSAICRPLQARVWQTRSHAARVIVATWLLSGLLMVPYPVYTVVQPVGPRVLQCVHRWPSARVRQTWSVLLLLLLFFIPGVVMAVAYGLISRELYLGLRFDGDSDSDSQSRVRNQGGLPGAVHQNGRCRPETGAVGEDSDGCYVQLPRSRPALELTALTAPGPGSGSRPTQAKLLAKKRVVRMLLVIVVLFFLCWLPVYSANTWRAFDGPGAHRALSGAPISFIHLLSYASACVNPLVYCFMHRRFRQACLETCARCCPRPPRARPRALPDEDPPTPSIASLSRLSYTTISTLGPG

[4] = target: T2, Cholecystokinin receptor type A (Cavia porcellus)
[5] = test system: Mus musculus; test: Anxiolytic effect in the mouse black / white box model, when administered orally (po); format: functional
In short: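 Naive mice placed in an activity box with a brightly illuminated section. The read-out was the time the mice remained in the lit section. Dose-related effects were assessed, and an ED50 value was derived.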

[6] = test system: Rattus norvegicus; test: Anxiolytic effect in the rat social interaction test against FG 7142, when administered intraperitoneally; format: functional; details: ip
[7] = species on record: Rattus norvegicus; test: pKB determined against pentagastrin-induced acid secretion in isolated rat gastric mucosa; format: functional
In short: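 Isolated rat gastric mucosa used as a gastrin-receptor preparation; acid secretion stimulated with pentagastrin and antagonism expressed as pKB.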

[8] = test system: Mus musculus; test: Anxiolytic effect in the mouse black / white box model, when administered intravenously; format: functional; details: iv
In short: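 Naive mice were placed in an activity box with a brightly illuminated section, and the time they spent there was recorded. The effect was assessed over a dose series and reported as an ED50.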

[9] = target: T1, Cholecystokinin receptor type A; test: In vitro inhibition of binding of [3H]pCCK-8 against Cholecystokinin type A receptor of rat pancreatic membranes; format: cell membranes, Membrane
In short: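 Radioligand displacement of [3H]CCK-8S from membranes: rat pancreas for the CCK-A receptor and guinea-pig cerebral cortex for the CCK-B receptor, using slightly modified published methods. Values are means of n experiments.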

[10] = test system: Rattus norvegicus; test: Anxiolytic effect in the rat social interaction test, when administered orally (po); format: functional
[11] = species on record: Cavia porcellus; test: Selectivity factor between CCK-B and CCK-A receptors

Cc1cccc(NC(=O)N[C@@H]2N=C(c3ccccc3)c3ccccc3N(C)C2=O)c1 [L-365260]
Ki [1]: 0.148 nM

O=C(Nc1ccccc1)NC1C(=O)N(CC23C[C@H]4C[C@@H](C2)C[C@@H](C3)C4)c2ccccc2N(c2ccccc2)C1=O (single isomer, unassigned; (+)) [listing 1 of 2 here]
pKB [2]: 5.8
pKB [3]: 8.9
pKB [4]: 5.9

O=C(Nc1ccccc1)NC1C(=O)N(CC23C[C@H]4C[C@@H](C2)C[C@@H](C3)C4)c2ccccc2N(c2ccccc2)C1=O (single isomer, unassigned; (+)) [listing 2 of 2 here]
ED50 [5]: 0.05 µg/kg
ED50 [6]: 10 µg/kg
pKB [7]: 7.4
ED50 [8]: 0.03 µg/kg
Ki [9]: 1620 nM
Ki [1]: 1480 nM
ED50 [10]: 1.6 µg/kg

CC(C)(C)CCN1C(=O)C(NC(=O)Nc2ccccc2)C(=O)N(c2ccccc2F)c2ccccc21 (racemic)
Ki [9]: 70.8 nM
Ratio [11]: 74

CC(C)CCN1C(=O)C(NC(=O)Nc2ccccc2)C(=O)N(c2ccccc2F)c2ccccc21 (racemic)
Ki [9]: 195 nM
Ratio [11]: 25

CC(C)CC(C)N1C(=O)C(NC(=O)Nc2ccccc2)C(=O)N(c2ccccc2)c2ccccc21 (racemic)
Ki [9]: 115 nM
Ratio [11]: 55
